Bioassay records (PubChem)
Hits are enriched below; roughly 1.2% of the tested compounds scored in any of these assays.
Diaphorase act – diaphorase activation or chemical reduction counter-screen; Diaphorase/resazurin coupled assay, resorufin fluorescence, 16 min; stronger effect = higher value; 1 = vehicle wells, 0 = NADH-free wells; activation factor at 20 µM; 190,000 tested, 0.005% active; AID 1229;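 active = diaphorase activity raised at least twofold by the compound at 20 µM; inactive = activation factor below 2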
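test system = bacterial diaphorase enzyme (C. kluyveri) | quantity = enzyme 0.07 U/mL final | reagent = NADH substrate 0.114 mM plus resazurin dye 0.1 mM, final | incubation = 16 min enzyme reaction, ambient temperature | buffer or medium = HEPES pH 7.4 buffer with MgCl2 and Tween 20 | signal = fluorescence of resorufin, 544 nm excitation, 590 nm emission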
Diaphorase inh – diaphorase inhibition or chemical oxidation counter-screen. diaphorase resazurin-to-resorufin fluorescence, NADH, 16 min; bacterial (C. kluyveri) enzyme, not human. inhibition, % at 20 µM. 190,000 tested, 0.69% active;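 active = primary screen inhibition at 20 µM above a set limit, cut at about 50% in these data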
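material = Clostridium kluyveri diaphorase enzyme | amount = 0.14 U/mL diaphorase, enzyme working solution | schedule = incubation 16 min, room temperature | detection = fluorescence of resorufin formed from resazurin, Ex 544/Em 590 nm | benchmarks = positive control minus NADH, DMSO neutral control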
G6PDH counter – inhibits Leuconostoc G6PDH, flagging false hits in G6PDH-based assays; 200,000 tested, 0.12% active; Purified L. mesenteroides G6PDH, diaphorase/resazurin coupled fluorescence, 45 min; inhibition, % at 5 µM; in the data active = inhibition above about 50%
HKDC1 inhibitor – HKDC1 (human) hexokinase inhibition. Q2TB90. recombinant HKDC1, G6PDH/diaphorase resazurin coupled fluorescence. inhibition, % at 20 µM. 340,000 tested, 0.16% active. AID 493160;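 active = inhibition above about 35% when tested at 20 µM, limit read from the data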
Target sequence (Q2TB90 whole entry, looked up): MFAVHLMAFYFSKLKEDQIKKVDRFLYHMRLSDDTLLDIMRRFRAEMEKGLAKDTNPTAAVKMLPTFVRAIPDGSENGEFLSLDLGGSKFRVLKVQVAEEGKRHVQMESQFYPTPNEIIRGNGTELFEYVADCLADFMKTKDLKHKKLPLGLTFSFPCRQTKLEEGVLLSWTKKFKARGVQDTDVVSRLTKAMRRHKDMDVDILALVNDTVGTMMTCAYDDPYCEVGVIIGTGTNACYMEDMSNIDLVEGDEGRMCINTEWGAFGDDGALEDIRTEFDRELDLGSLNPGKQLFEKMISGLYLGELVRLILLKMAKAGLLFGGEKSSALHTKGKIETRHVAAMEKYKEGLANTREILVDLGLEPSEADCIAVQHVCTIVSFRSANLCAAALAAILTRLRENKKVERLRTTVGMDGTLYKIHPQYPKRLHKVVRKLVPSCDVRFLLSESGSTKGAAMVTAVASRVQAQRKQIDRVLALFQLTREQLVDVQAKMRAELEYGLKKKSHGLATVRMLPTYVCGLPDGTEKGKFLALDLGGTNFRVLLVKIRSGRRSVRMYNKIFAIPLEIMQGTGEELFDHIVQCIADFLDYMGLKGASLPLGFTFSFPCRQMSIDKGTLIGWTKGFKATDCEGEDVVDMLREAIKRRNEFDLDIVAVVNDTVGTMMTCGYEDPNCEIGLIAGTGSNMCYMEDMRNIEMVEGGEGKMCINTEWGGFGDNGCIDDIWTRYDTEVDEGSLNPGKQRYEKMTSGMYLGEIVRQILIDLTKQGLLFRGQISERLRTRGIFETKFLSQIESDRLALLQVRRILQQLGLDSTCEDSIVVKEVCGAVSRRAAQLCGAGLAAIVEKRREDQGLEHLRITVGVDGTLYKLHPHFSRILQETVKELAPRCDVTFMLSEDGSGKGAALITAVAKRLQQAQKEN
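Material – in-house recombinant HK5 (HKDC1) enzyme · Quantity – HKDC1 at 5 µg/mL · Buffer or medium – pH 8.0 Tris buffer with 10 mM MgCl2 · Reagent – glucose with 1 mM ATP · Dosing – single 20 µM dose · Times – reaction time 90 min, room temperature, protected from light · Technique – resorufin fluorescence at 613 nm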
PfGluPho inh – PfG6PD (Plasmodium falciparum) enzyme inhibition; 350,000 tested, 0.78% active; inhibition, % at 20 µM; PfGluPho enzyme, NADPH resazurin-diaphorase fluorescence;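 active = inhibition reaching at least a set limit at 20 µM in the primary screen, cut at about 59% in these data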
HKDC1 act conf2 – HKDC1 (human) activation, single-dose confirmed. 740 tested, 14% active. recombinant HKDC1, G6PDH/diaphorase resazurin fluorescence; stronger effect = lower value. inhibition, % at 20 µM. shares compounds with HKDC1 inhibitor;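 active = inhibition at or below a set negative limit, negative inhibition meaning the enzyme was activated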
PfG6PD confirm – PfG6PD inhibition, single-dose confirmed; shares compounds with PfGluPho inh; recombinant PfGluPho, NADPH-diaphorase-resazurin fluorescence; inhibition, % at 20 µM; 2,400 tested, 34% active; AID 504753;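 active = inhibition of at least 50% at 20 µM in any single replicate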
Diaphorase 10uM – diaphorase inhibition or oxidation at 10 uM NADPH; inhibition, % at 20 µM; shares compounds with PfGluPho inh; diaphorase-coupled resazurin reduction, fluorescence, NADPH 10 uM; AID 504862; 820 tested, 39% active;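 active = average inhibition reaching 50% or more with the compound at 20 µM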;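 also: resorufin red fluorescence formed as diaphorase reduces resazurin using NADPH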
Diaphorase 30uM – counter-screen for P. falciparum G6PD inhibitors: diaphorase inhibitors, oxidizers | shares compounds with PfGluPho inh | Diaphorase/resazurin coupled assay, resorufin fluorescence, 30 uM NADPH | inhibition, % at 20 µM | 820 tested, 29% active | AID 504863;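 active = inhibition averaging 50% or more, tested at 20 µM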
A number is an active result; 0 = inactive; - = not tested or not shown; ! = a repeat was not active.

SMILES	Diaphorase act	Diaphorase inh	G6PDH counter	HKDC1 inhibitor	PfGluPho inh	HKDC1 act conf2	PfG6PD confirm	others
Cc1ccsc1/C=N/NC(=O)C1C(=O)NCC1c1ccccc1 (stereo unspecified)	-	-	-	0	0	-	-
O=C(N/N=C/c1ccc(O)c2ncccc12)c1cccc(Br)c1	0	0	0	0	0	0	-
CC12CCC(C(=O)N/N=C/c3ccc(O)cc3O)(OC1=O)C2(C)C (stereo unspecified)	-	-	-	0	0	-35	-
COc1cc(N=c2ssnc2Cl)c(OC)cc1Cl	0	0	0	0	105!	-57	64	Diaphorase 10uM=0;Diaphorase 30uM=0
CC(C)(C)OC(=O)N1CCC(Cc2cc(-c3ccc(Cl)cc3)no2)(C(=O)O)CC1	-	-	-	0	0	-	-
COc1ccc(Nc2cc(C)nc(N)n2)cc1	-	-	-	0	0	-	-
O=C1C=C(c2c(O)ccc3ccccc23)c2ccccc2C1=O	-	-	-	93	118	0	111	Diaphorase 10uM=96;Diaphorase 30uM=97
CN(C)c1ccc(/C=N/NC(=S)NCc2ccco2)cc1	0	0	0	0	0	-	-
Cc1c(C2C(C#N)=C(N)N(c3cccc([N+](=O)[O-])c3)C3=C2C(=O)CCC3)cnn1C (stereo unspecified)	0	0	0	-	-	-	-
Cc1ccc(Cl)cc1NS(=O)(=O)c1ccccc1	-	-	-	0	0	-	-
Cc1ccc(N=c2ssnc2Cl)cc1	0	0	0	0	91	-44	0
COc1ccc(Cl)cc1NC(=O)C/C(C)=N/NC(=O)c1ccccc1[N+](=O)[O-]	-	-	-	0	0	-	-
Cc1ccc(SC2=C(N(C)C)C(=O)c3ccccc3C2=O)cc1	-	-	-	57	65	0	0
Cc1[nH]c(=O)c(C#N)c2c1CCCC2	0	0	0	0	0	-	-
O=c1cnnc(N/N=C/c2ccccn2)[nH]1	-	-	-	0	0	-	0
CN(C)c1ncc(C2=C(Cl)C(=O)C(N3CCCC3)=C(Cl)C2=O)s1	-	-	-	35	91	0	98	Diaphorase 10uM=0;Diaphorase 30uM=0
Cc1ccc(NC2=C/C(=N\S(=O)(=O)c3cccs3)c3ccccc3C2=O)c(C)c1	0	0	52	40	102	0	58	Diaphorase 10uM=60;Diaphorase 30uM=57
O=C(O)CSc1cc(NS(=O)(=O)c2ccc(Cl)cc2)c2ccccc2c1O	-	-	-	65	109	0	91	Diaphorase 10uM=56;Diaphorase 30uM=0
C=CCn1nc([N+](=O)[O-])nc1Sc1cccc2cccnc12	0	0	0	0	0	-52	-
O=C1CCCN1CCCNS(=O)(=O)c1ccc(F)c(F)c1	-	-	-	0	0	-	-
COc1ccc(CN(C(=O)c2snc(C(N)=O)c2N)C(C(=O)NC2CCCC2)c2cc(OC)ccc2OC)cc1 (stereo unspecified)	-	-	-	0	0	-	-
COC1=C(OC)C(=O)C(Sc2ccc3ccccc3c2)=CC1=O	-	-	-	71	128	0	106	Diaphorase 10uM=82;Diaphorase 30uM=0
COc1ccc(S(=O)(=O)Nc2cc(SCC(=O)O)c(O)c3ccccc23)cc1	-	-	-	57	110	0	96	Diaphorase 10uM=0;Diaphorase 30uM=0
CC(C)c1nc2oc3c(NCc4ccccn4)ncnc3c2c2c1COC(C)(C)C2	-	-	-	35	65	0	0
Cc1cc(C)c(S(=O)(=O)Nc2cc(SCC(=O)O)c(O)c3ccccc23)cc1C	0	0	0	54	107	0	98	Diaphorase 10uM=52;Diaphorase 30uM=0
SMILES	Diaphorase act	Diaphorase inh	G6PDH counter	HKDC1 inhibitor	PfGluPho inh	HKDC1 act conf2	PfG6PD confirm	others
Cc1ccc(NC(=O)c2cc3ccccc3cc2O)cc1	-	-	-	0	0	-	-
COc1ccc(CCC(=O)OCC(=O)Nc2sccc2C#N)cc1	-	-	-	0	0	-	-
COC(=O)c1cc(=O)nc2sc3cc(OC)ccc3n12	0	0	0	0	0	-	-
CSc1nnc(-c2ccccc2)c(-c2ccccc2)n1	-	-	-	0	0	-	-
COc1ccc(CN2C=C3C(=O)C(C)(OC(=O)C4CCCC4)C(=O)C=C3C=C2c2ccsc2)cc1 (stereo unspecified)	-	-	-	35	67	0	0
COc1ccc(/C=C/C(=O)c2ccc([N+](=O)[O-])o2)cc1OC	-	-	-	0	77	0	-
COc1ncnc2c1oc1nc(C(C)C)c3c(c12)CC(C)(C)OC3	0	88	0	53	62	0	0
O=C(Nc1ccc2nc(-c3ccco3)c(-c3ccco3)nc2c1)NC1CC1	0	80	0	50	82	0	0
O=C(Nc1nnc(S(=O)(=O)N2CCCCCC2)s1)c1ccccc1Br	-	-	-	0	0	-	-
Cc1ccc(C(=O)ONc2ccc(N=NC(=O)c3ccccc3O)cc2)cc1	0	54	0	65	0	0	-
O=C1C(Nc2ccc(O)cc2)=C/C(=N/S(=O)(=O)c2cccs2)c2ccccc21	0	0	0	60	114	0	60	Diaphorase 10uM=67;Diaphorase 30uM=65
CCCC(=O)NC1=C(Cl)C(=O)c2ccccc2C1=O	-	-	-	60	128	0	116	Diaphorase 10uM=99;Diaphorase 30uM=97
O=C(Nc1ccc(N2CCOCC2)nc1)c1ccc(C(F)(F)F)cc1	0	0	0	0	0	-	-
CC1(C)Cc2nc3oc4c(NCc5ccccc5)ncnc4c3cc2CO1	0	0	0	0	0	-	-
S=C(NCc1ccccn1)NN=Cc1ccccn1	-	-	-	0	0	-45	-
Cc1ccc(Cl)cc1NC1=C/C(=N\S(=O)(=O)c2cccs2)c2ccccc2C1=O	0	0	54	36	95	0	58	Diaphorase 10uM=0;Diaphorase 30uM=0
O=C(Nc1cccnc1)c1ccc(N2CCOCC2)c([N+](=O)[O-])c1	-	-	-	0	0	-	-
Cc1ccc(NC(=O)c2cc(NC(=O)c3ccco3)ccc2N2CCOCC2)cc1	0	0	0	0	0	-	-
CC(C)(C)N(Cc1ccccc1)C(=O)COC(=O)c1cccc([N+](=O)[O-])c1	0	0	0	0	0	-	-
COc1ccc(NC(=O)c2cc3ccccc3cc2O)cc1	-	-	-	38	70	0	0
Cc1csc(NC(=O)c2ccc(S(=O)(=O)N3CCN(C)CC3)cc2)n1	-	-	-	0	0	-	-
O=C1NC(=S)N/C1=C/c1cc2c(cc1[N+](=O)[O-])OCO2	-	-	-	0	0	-37	-
CCCCNC(=O)CSc1nnc(-c2cccc(S(=O)(=O)N3CCOCC3)c2)o1	-	-	-	0	0	-	-
NC1=C(Br)C(=O)c2ncccc2C1=O	-	-	-	38	108	0	86	Diaphorase 10uM=78;Diaphorase 30uM=74
O=C(CCCC(=O)NN=Cc1ccc(Cl)cc1Cl)NN=Cc1ccc(Cl)cc1Cl	-	-	-	0	0	-	-
CC(Nc1cc(N2CCCC2)ccc1[N+](=O)[O-])c1ccccc1 (stereo unspecified)	0	0	0	0	0	-	-
Cc1cc(C)nc(/N=c2/ssnc2Cl)c1	0	0	0	0	98	-84	0
C/C=C/C1=CC(=O)C[C@H](c2ccc(F)cc2)C1	-	-	-	0	0	-	-
